In ChEMBL document CHEMBL2390929, “New nitric oxide donating 1,2,4-triazole/oxime hybrids: synthesis, investigation of anti-inflammatory, ulceroginic liability and antiproliferative activities” (Bioorg Med Chem, 2013) one finds Activity, inhibition in vivo and UI data, which are given here for one compound.

Series [1] has as its system Rattus norvegicus. The series can be described thus: Gastrointestinal toxicity in albino rat assessed as severe atrophic gastritis and gland atrophy at 0.28 mmol/kg, po using haematoxylin and eosin staining by light microscopic analysis. In kind it is organism-based. Conditions: in vivo. A digest of the protocol: (§1)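 Adult male albino rats (120–140 g, Minia University), groups of four, fasted 24 h with water allowed. Oral dose 0.28 mmol/kg suspended in 0.5% aqueous CMC; vehicle-only controls. Gastric sections dewaxed, stained with haematoxylin 5–7 min, differentiated in 1% HCl/70% alcohol, counterstained with 1% eosin 10 min. Cleared in xylene, mounted, examined by light microscopy at ×400.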

Series [2] concerns Rattus norvegicus. Nature of the series: Gastrointestinal toxicity in albino rat assessed as decreased in thickness with marked loss of mucosal membrane at areas of ulceration at 0.28 mmol/kg, po using haematoxylin and eosin staining by light microscopic analysis. Conditions: in vivo. In kind it is organism-based. Put shortly:
as §1

Series [3] concerns Rattus norvegicus. The series can be described thus: Antiinflammatory activity in albino rat assessed as inhibition of carrageenan-induced paw edema at 0.28 mmol/kg, po after 3 hrs relative to control. In kind it is functional. A digest of the protocol:
(§2)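 Adult male albino rats (120–140 g), four per group, fasted 24 h with water allowed. Test agent suspended in 0.5% w/v aqueous CMC and given orally at 0.28 mmol/kg; controls received CMC alone. After 30 min, 0.1 mL fresh 1% carrageenan in saline was injected subplantar into the right hind paw and saline into the left. Paw thickness was measured by Vernier caliper; % inhibition = [(VR−VL)control − (VR−VL)treated]/(VR−VL)control ×100. Mean ± SEM, one-way ANOVA.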
(In general: Carrageenan injected into the paw causes an acute inflammation.)

The subject of series [4] is Rattus norvegicus. The series can be described thus: Gastrointestinal toxicity in albino rat assessed as ulcer index at 0.28 mmol/kg, po (reference value: 0.60 +/- 0.05). Format: organism-based. Conditions: in vivo.
Series [5] has as its system Rattus norvegicus. The series can be described thus: Antiinflammatory activity in albino rat assessed as inhibition of carrageenan-induced paw edema at 0.28 mmol/kg, po after 2 hrs relative to control. Format: functional. Put shortly:
as §2

For series [6], the system named is Rattus norvegicus. Nature of the series: Antiinflammatory activity in albino rat assessed as inhibition of carrageenan-induced paw edema at 0.28 mmol/kg, po after 4 hrs relative to control. Format: functional. A digest of the protocol: as §2
The subject of series [7] is Rattus norvegicus. Nature of the series: Gastrointestinal toxicity in albino rat assessed as acute inflammatory cell infiltrating its whole thickness and apparently destroying surface of epithelium at 0.28 mmol/kg, po using haematoxylin and eosin staining by light microscopic analysis. Conditions: in vivo. Format: organism-based. A digest of the protocol:
as §1

Series [8] relates to Rattus norvegicus. The series can be described thus: Antiinflammatory activity in albino rat assessed as inhibition of carrageenan-induced paw edema at 0.28 mmol/kg, po after 1 hr relative to control. In kind it is functional. A digest of the protocol:
as §2

For series [9], the system named is Rattus norvegicus. Nature of the series: Gastrointestinal toxicity in albino rat assessed as acute inflammatory cell infiltrating its whole thickness and apparently destroying epithelial lining of gastric pits at 0.28 mmol/kg, po using haematoxylin and eosin staining by light microscopic analysis. In kind it is organism-based, Stomach. Conditions: in vivo. Put shortly:
as §1

The test system of series [10] is Rattus norvegicus. The series can be described thus: Gastrointestinal toxicity in albino rat assessed as apoptotic glandular epithelial cells at 0.28 mmol/kg, po using haematoxylin and eosin staining by light microscopic analysis. Format: organism-based, Epithelial cell. Conditions: in vivo. Put shortly:
as §1

Series [11] relates to Rattus norvegicus. Nature of the series: Gastrointestinal toxicity in albino rat assessed as capillary vasodilatation associated with accumulation of edema fluid in lamina propria at 0.28 mmol/kg, po using haematoxylin and eosin staining by light microscopic analysis. Conditions: in vivo. Format: organism-based. Put shortly:
as §1

Series [12] has as its system Rattus norvegicus. The series can be described thus: Antiinflammatory activity in albino rat assessed as inhibition of carrageenan-induced paw edema at 0.28 mmol/kg, po after 5 hrs relative to control. Format: functional. A digest of the protocol: as §2

Turning to `COc1ccc2c(c1)c(CC(=O)O)c(C)n2C(=O)c1ccc(Cl)cc1` [INDOMETHACIN], the Activity result in the series on Rattus norvegicus [1], in the series with Rattus norvegicus [2], with Rattus norvegicus [7], with Rattus norvegicus [9], with Rattus norvegicus [10] and in the series with Rattus norvegicus [11] was “Toxic” in each case. Further, the inhibition in vivo (in general, the change of the read-out against control, counted positive when it falls) at 280 µmol/kg in the series with Rattus norvegicus [3] was 74%; in the series with Rattus norvegicus [5], 67%; in the series with Rattus norvegicus [6] it was 83%; in the series on Rattus norvegicus [8], 51%; with Rattus norvegicus [12], 87%. In the series on Rattus norvegicus [4], the UI was 63.45.
